ChEMBL document CHEMBL5385966, “Synthesis and biological evaluation of new naphthalimide-thiourea derivatives as potent antimicrobial agents active against multidrug-resistant Staphylococcus aureus and Mycobacterium tuberculosis” (RSC Med Chem, 2024)
≈ marks a conversion by molar mass, not a printed value. Calls of active or inactive are those of the source. The rule behind the calls is not given here.

Key:
[1] = tested on: Mycobacteroides abscessus; assay: Antimycobacterial activity against Mycobacterium abscessus ATCC 19977 assessed as bacterial growth inhibition incubated for 72 hrs by resazurin dye based broth microdilution method; type: functional, organism-based
Summary of the method: (§1)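 Broth microdilution in Middlebrook 7H9 with 10% ADC-Tween-80 (0.2% glycerol, 0.05% Tween-80), inoculum ~10⁶ cfu/mL. Compounds came from 10 mg/mL DMSO stocks and were tested as two-fold serial dilutions at 37 °C, 7 days for M. tuberculosis H37Rv and 72 h for NTM. Growth was read visually with PrestoBlue resazurin dye; MIC was the lowest concentration preventing growth. Triplicate determinations, each in duplicate.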

Mycobacteroides chelonae = assay: Antimycobacterial activity against Mycobacteroides chelonae ATCC 35752 assessed as bacterial growth inhibition incubated for 72 hrs by resazurin dye based broth microdilution method; type: functional, organism-based; summary of the method: as §1
[2] = tested on: Mycolicibacterium fortuitum; assay: Antimycobacterial activity against Mycobacterium fortuitum ATCC 6841 assessed as bacterial growth inhibition incubated for 72 hrs by resazurin dye based broth microdilution method; type: functional, organism-based; summary of the method: as §1
[3] = tested on: Mycobacterium tuberculosis; assay: Antimycobacterial activity against Mycobacterium tuberculosis H37Rv ATCC 27294 assessed as bacterial growth inhibition incubated for 7 days by resazurin dye based broth microdilution method; type: functional; settings: H37Rv ATCC 27294, 168 h, time 7 day; summary of the method: as §1
Escherichia coli = assay: Antibacterial activity against Escherichia coli ATCC 25922 assessed as bacterial growth inhibition incubated for 16 to 18 hrs by CLSI based antibiotic susceptibility testing method; type: functional, organism-based; settings: time 16-18 hrs
Summary of the method: (§2)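 Broth microdilution in cation-adjusted Mueller-Hinton broth. Compounds were tested at […], with levofloxacin as reference and medium-only controls. Plates were incubated at 37 °C for 16-18 h. MIC was the lowest concentration with no visible growth; three independent determinations, each in duplicate.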

Staphylococcus aureus = assay: Antibacterial activity against Staphylococcus aureus ATCC 29213 assessed as bacterial growth inhibition incubated for 16 to 18 hrs by CLSI based antibiotic susceptibility testing method; type: functional; settings: time 16-18 hrs; summary of the method: as §2
Pseudomonas aeruginosa = assay: Antibacterial activity against Pseudomonas aeruginosa ATCC 27853 assessed as bacterial growth inhibition incubated for 16 to 18 hrs by CLSI based antibiotic susceptibility testing method; type: functional, organism-based; settings: time 16-18 hrs; summary of the method: as §2
Acinetobacter baumannii = assay: Antibacterial activity against Acinetobacter baumannii BAA 1605 assessed as bacterial growth inhibition incubated for 16 to 18 hrs by CLSI based antibiotic susceptibility testing method; type: functional, organism-based; settings: time 16-18 hrs; summary of the method: as §2
Klebsiella pneumoniae = assay: Antibacterial activity against Klebsiella pneumoniae BAA 1705 assessed as bacterial growth inhibition incubated for 16 to 18 hrs by CLSI based antibiotic susceptibility testing method; type: functional, organism-based; settings: time 16-18 hrs; summary of the method: as §2

## CO[C@H]1/C=C/O[C@@]2(C)Oc3c(C)c(O)c4c(O)c(c(/C=N/N5CCN(C)CC5)c(O)c4c3C2=O)NC(=O)/C(C)=C\C=C\[C@H](C)[C@H](O)[C@@H](C)[C@@H](O)[C@@H](C)[C@H](OC(C)=O)[C@@H]1C [RIFAMPIN]
[1]
  growth inhibition (GI): inactive
Mycobacteroides chelonae
  growth inhibition (GI): inactive
[2]
  growth inhibition (GI): inactive
[3]
  MIC: 0.03 µg/mL (≈ 0.0365 µM)

## CCCCCCCNC(=S)N1CCN(CCN2C(=O)c3cccc4cccc(c34)C2=O)CC1
Escherichia coli
  growth inhibition (GI): inactive
Staphylococcus aureus
  MIC: > 64 µg/mL
Pseudomonas aeruginosa
  growth inhibition (GI): inactive
Acinetobacter baumannii
  growth inhibition (GI): inactive
[1]
  growth inhibition (GI): inactive
Mycobacteroides chelonae
  growth inhibition (GI): inactive
[2]
  growth inhibition (GI): inactive
[3]
  MIC: 64 µg/mL (≈ 137 µM)
Klebsiella pneumoniae
  growth inhibition (GI): inactive

## O=C(CCN1C(=O)c2cccc3cccc(c23)C1=O)N1CCN(C(=S)Nc2ccccc2Cl)CC1
Escherichia coli
  growth inhibition (GI): inactive
Staphylococcus aureus
  MIC: > 64 µg/mL
Pseudomonas aeruginosa
  growth inhibition (GI): inactive
Acinetobacter baumannii
  growth inhibition (GI): inactive
[1]
  growth inhibition (GI): inactive
Mycobacteroides chelonae
  growth inhibition (GI): inactive
[2]
  growth inhibition (GI): inactive
[3]
  MIC: > 64 µg/mL
Klebsiella pneumoniae
  growth inhibition (GI): inactive

## O=C(CCN1C(=O)c2cccc3cccc(c23)C1=O)N1CCN(C(=S)Nc2ccc(Cl)cc2)CC1
Escherichia coli
  growth inhibition (GI): inactive
Staphylococcus aureus
  MIC: > 64 µg/mL
Pseudomonas aeruginosa
  growth inhibition (GI): inactive
Acinetobacter baumannii
  growth inhibition (GI): inactive
[1]
  growth inhibition (GI): inactive
Mycobacteroides chelonae
  growth inhibition (GI): inactive
[2]
  growth inhibition (GI): inactive
[3]
  MIC: 64 µg/mL (≈ 126 µM)
Klebsiella pneumoniae
  growth inhibition (GI): inactive

## O=C1c2cccc3cccc(c23)C(=O)N1CCN1CCN(C(=S)Nc2cccnc2)CC1
Escherichia coli
  growth inhibition (GI): inactive
Staphylococcus aureus
  MIC: > 64 µg/mL
Pseudomonas aeruginosa
  growth inhibition (GI): inactive
Acinetobacter baumannii
  growth inhibition (GI): inactive
[1]
  growth inhibition (GI): inactive
Mycobacteroides chelonae
  growth inhibition (GI): inactive
[2]
  growth inhibition (GI): inactive
[3]
  MIC: > 64 µg/mL
Klebsiella pneumoniae
  growth inhibition (GI): inactive

## O=C(CCN1C(=O)c2cccc3cccc(c23)C1=O)NC1CCN(C(=S)Nc2ccccc2)CC1
Escherichia coli
  growth inhibition (GI): inactive
Staphylococcus aureus
  MIC: > 64 µg/mL
Pseudomonas aeruginosa
  growth inhibition (GI): inactive
Acinetobacter baumannii
  growth inhibition (GI): inactive
[1]
  growth inhibition (GI): inactive
Mycobacteroides chelonae
  growth inhibition (GI): inactive
[2]
  growth inhibition (GI): inactive
[3]
  MIC: 64 µg/mL (≈ 132 µM)
Klebsiella pneumoniae
  growth inhibition (GI): inactive

## CCN=C(S)N1CCN(CCN2C(=O)c3cccc4cccc(c34)C2=O)CC1
Escherichia coli
  growth inhibition (GI): inactive
Staphylococcus aureus
  MIC: > 64 µg/mL
Pseudomonas aeruginosa
  growth inhibition (GI): inactive
Acinetobacter baumannii
  growth inhibition (GI): inactive
[1]
  growth inhibition (GI): inactive
Mycobacteroides chelonae
  growth inhibition (GI): inactive
[2]
  growth inhibition (GI): inactive
[3]
  MIC: 64 µg/mL (≈ 161 µM)
Klebsiella pneumoniae
  growth inhibition (GI): inactive

## NCC[C@H](O)C(=O)N[C@@H]1C[C@H](N)[C@@H](O[C@H]2O[C@H](CN)[C@@H](O)[C@H](O)[C@H]2O)[C@H](O)[C@H]1O[C@H]1O[C@H](CO)[C@@H](O)[C@H](N)[C@H]1O [AMIKACIN]
[1]
  growth inhibition (GI): inactive
Mycobacteroides chelonae
  growth inhibition (GI): inactive
[2]
  growth inhibition (GI): inactive
[3]
  MIC: 0.5 µg/mL (≈ 0.854 µM)

## Cc1ccc(NC(=S)N2CCN(CCN3C(=O)c4cccc5cccc(c45)C3=O)CC2)cc1
Escherichia coli
  growth inhibition (GI): inactive
Staphylococcus aureus
  MIC: > 64 µg/mL
Pseudomonas aeruginosa
  growth inhibition (GI): inactive
Acinetobacter baumannii
  growth inhibition (GI): inactive
[1]
  growth inhibition (GI): inactive
Mycobacteroides chelonae
  growth inhibition (GI): inactive
[2]
  growth inhibition (GI): inactive
[3]
  MIC: > 64 µg/mL
Klebsiella pneumoniae
  growth inhibition (GI): inactive

## O=C(CN1C(=O)c2cccc3cccc(c23)C1=O)N1CCN(C(=S)Nc2cccc(Cl)c2)CC1
Escherichia coli
  growth inhibition (GI): inactive
Staphylococcus aureus
  MIC: > 64 µg/mL
Pseudomonas aeruginosa
  growth inhibition (GI): inactive
Acinetobacter baumannii
  growth inhibition (GI): inactive
[1]
  growth inhibition (GI): inactive
Mycobacteroides chelonae
  growth inhibition (GI): inactive
[2]
  growth inhibition (GI): inactive
[3]
  MIC: 32 µg/mL (≈ 64.9 µM)
Klebsiella pneumoniae
  growth inhibition (GI): inactive

## O=C(CCN1C(=O)c2cccc3cccc(c23)C1=O)NC1CCN(C(=S)Nc2ccc(Cl)cc2)CC1
Escherichia coli
  growth inhibition (GI): inactive
Staphylococcus aureus
  MIC: > 64 µg/mL
Pseudomonas aeruginosa
  growth inhibition (GI): inactive
Acinetobacter baumannii
  growth inhibition (GI): inactive
[1]
  growth inhibition (GI): inactive
Mycobacteroides chelonae
  growth inhibition (GI): inactive
[2]
  growth inhibition (GI): inactive
[3]
  MIC: > 64 µg/mL
Klebsiella pneumoniae
  growth inhibition (GI): inactive

## COc1ccc(NC(=S)N2CCN(CCN3C(=O)c4cccc5cccc(c45)C3=O)CC2)cc1
Escherichia coli
  growth inhibition (GI): inactive
Staphylococcus aureus
  MIC: > 64 µg/mL
Pseudomonas aeruginosa
  growth inhibition (GI): inactive
Acinetobacter baumannii
  growth inhibition (GI): inactive
[1]
  growth inhibition (GI): inactive
Mycobacteroides chelonae
  growth inhibition (GI): inactive
[2]
  growth inhibition (GI): inactive
[3]
  MIC: > 64 µg/mL
Klebsiella pneumoniae
  growth inhibition (GI): inactive

## CN[C@@H]1[C@H](O[C@H]2[C@H](O[C@H]3[C@H](O)[C@@H](O)[C@H](N=C(N)N)[C@@H](O)[C@@H]3N=C(N)N)O[C@@H](C)[C@]2(O)C=O)O[C@@H](CO)[C@H](O)[C@H]1O [STREPTOMYCIN]
[1]
  growth inhibition (GI): inactive
Mycobacteroides chelonae
  growth inhibition (GI): inactive
[2]
  growth inhibition (GI): inactive
[3]
  MIC: 1 µg/mL (≈ 1.72 µM)

## NNC(=O)c1ccncc1 [ISONIAZID]
[1]
  growth inhibition (GI): inactive
Mycobacteroides chelonae
  growth inhibition (GI): inactive
[2]
  growth inhibition (GI): inactive
[3]
  MIC: 0.03 µg/mL (≈ 0.219 µM)

## COc1ccc(NC(=S)N2CCN(C(=O)CCN3C(=O)c4cccc5cccc(c45)C3=O)CC2)cc1
Escherichia coli
  growth inhibition (GI): inactive
Staphylococcus aureus
  MIC: > 64 µg/mL
Pseudomonas aeruginosa
  growth inhibition (GI): inactive
Acinetobacter baumannii
  growth inhibition (GI): inactive
[1]
  growth inhibition (GI): inactive
Mycobacteroides chelonae
  growth inhibition (GI): inactive
[2]
  growth inhibition (GI): inactive
[3]
  MIC: 8 µg/mL (≈ 15.9 µM)
Klebsiella pneumoniae
  growth inhibition (GI): inactive

## O=C1c2cccc3cccc(c23)C(=O)N1CCN1CCN(C(=S)NC23CC4CC(CC(C4)C2)C3)CC1
Escherichia coli
  growth inhibition (GI): inactive
Staphylococcus aureus
  MIC: > 64 µg/mL
Pseudomonas aeruginosa
  growth inhibition (GI): inactive
Acinetobacter baumannii
  growth inhibition (GI): inactive
[1]
  growth inhibition (GI): inactive
Mycobacteroides chelonae
  growth inhibition (GI): inactive
[2]
  growth inhibition (GI): inactive
[3]
  MIC: > 64 µg/mL
Klebsiella pneumoniae
  growth inhibition (GI): inactive

## O=C(CN1C(=O)c2cccc3cccc(c23)C1=O)NC1CCN(C(=S)NC2CCCC2)CC1
Escherichia coli
  growth inhibition (GI): inactive
Staphylococcus aureus
  MIC: > 64 µg/mL
Pseudomonas aeruginosa
  growth inhibition (GI): inactive
Acinetobacter baumannii
  growth inhibition (GI): inactive
[1]
  growth inhibition (GI): inactive
Mycobacteroides chelonae
  growth inhibition (GI): inactive
[2]
  growth inhibition (GI): inactive
[3]
  MIC: > 64 µg/mL
Klebsiella pneumoniae
  growth inhibition (GI): inactive

## CC(C)NC(=S)N1CCN(CCN2C(=O)c3cccc4cccc(c34)C2=O)CC1
Escherichia coli
  growth inhibition (GI): inactive
Staphylococcus aureus
  MIC: > 64 µg/mL
Pseudomonas aeruginosa
  growth inhibition (GI): inactive
Acinetobacter baumannii
  growth inhibition (GI): inactive
[1]
  growth inhibition (GI): inactive
Mycobacteroides chelonae
  growth inhibition (GI): inactive
[2]
  growth inhibition (GI): inactive
[3]
  MIC: > 64 µg/mL
Klebsiella pneumoniae
  growth inhibition (GI): inactive

## O=C1c2cccc3cccc(c23)C(=O)N1CCN1CCN(C(=S)NC2CC2)CC1
Escherichia coli
  growth inhibition (GI): inactive
Staphylococcus aureus
  MIC: > 64 µg/mL
Pseudomonas aeruginosa
  growth inhibition (GI): inactive
Acinetobacter baumannii
  growth inhibition (GI): inactive
[1]
  growth inhibition (GI): inactive
Mycobacteroides chelonae
  growth inhibition (GI): inactive
[2]
  growth inhibition (GI): inactive
[3]
  MIC: > 64 µg/mL
Klebsiella pneumoniae
  growth inhibition (GI): inactive

## Cc1ccc(NC(=S)N2CCN(C(=O)CN3C(=O)c4cccc5cccc(c45)C3=O)CC2)cc1
Escherichia coli
  growth inhibition (GI): inactive
Staphylococcus aureus
  MIC: > 64 µg/mL
Pseudomonas aeruginosa
  growth inhibition (GI): inactive
Acinetobacter baumannii
  growth inhibition (GI): inactive
[1]
  growth inhibition (GI): inactive
Mycobacteroides chelonae
  growth inhibition (GI): inactive
[2]
  growth inhibition (GI): inactive
[3]
  MIC: 64 µg/mL (≈ 135 µM)
Klebsiella pneumoniae
  growth inhibition (GI): inactive

## O=C1c2cccc3cccc(c23)C(=O)N1CCN1CCN(C(=S)Nc2cccc(Cl)c2)CC1
Escherichia coli
  growth inhibition (GI): inactive
Staphylococcus aureus
  MIC: > 64 µg/mL
Pseudomonas aeruginosa
  growth inhibition (GI): inactive
Acinetobacter baumannii
  growth inhibition (GI): inactive
[1]
  growth inhibition (GI): inactive
Mycobacteroides chelonae
  growth inhibition (GI): inactive
[2]
  growth inhibition (GI): inactive
[3]
  MIC: > 64 µg/mL
Klebsiella pneumoniae
  growth inhibition (GI): inactive

## O=C(CN1C(=O)c2cccc3cccc(c23)C1=O)N1CCC(NC(=S)NC23CC4CC(CC(C4)C2)C3)CC1
Escherichia coli
  growth inhibition (GI): inactive
Staphylococcus aureus
  MIC: 4 µg/mL (≈ 7.54 µM)
Pseudomonas aeruginosa
  growth inhibition (GI): inactive
Acinetobacter baumannii
  growth inhibition (GI): inactive
[1]
  growth inhibition (GI): inactive
Mycobacteroides chelonae
  growth inhibition (GI): inactive
[2]
  growth inhibition (GI): inactive
[3]
  MIC: 32 µg/mL (≈ 60.3 µM)
Klebsiella pneumoniae
  growth inhibition (GI): inactive

## CC[C@@H](CO)NCCN[C@@H](CC)CO [ETHAMBUTOL]
[1]
  growth inhibition (GI): inactive
Mycobacteroides chelonae
  growth inhibition (GI): inactive
[2]
  growth inhibition (GI): inactive
[3]
  MIC: 2 µg/mL (≈ 9.79 µM)
